From ChEMBL document CHEMBL2203116, “Synthesis and evaluation of novel carbon-11 labeled oxopurine analogues for positron emission tomography imaging of translocator protein (18 kDa) in peripheral organs” (J Med Chem, 2011)

Assays:
Kidney [1] = experiment: Biodistribution in Sprague-Dawley rat kidney at 0.19 nmol, iv by gamma counting; assay type: ADME, organism-based; conditions: in vivo
How it was run: (§1)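 Male Sprague-Dawley rats were given intratracheal LPS (E. coli O127:B8, 5.0 mg/kg in 50 μL saline) or 50 μL saline vehicle 24 h before tracer. [11C]Radioligand (16 MBq/200 μL, 0.19 nmol) in saline was injected via the tail vein. Rats were killed at 30 min (n = 4 per group). Tissues were weighed and gamma-counted, expressed as decay-corrected %ID/g.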

Liver [2] = experiment: Drug uptake in Sprague-Dawley rat liver at 0.15 nmol, iv after 27.5 mins by PET scanning; assay type: ADME, organism-based; conditions: in vivo
How it was run: (§2)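 Male Sprague-Dawley rats (6–8 weeks old), isoflurane-anesthetized, prone. ROIs on lung, heart, kidney, liver, small intestine and cardiac blood pool. Uptake decay-corrected to injection time and expressed as SUV (body-weight normalized). n = 4, mean ± SD.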

Heart = experiment: Drug uptake in Sprague-Dawley rat heart at 0.15 nmol, iv pretreated with unlabeled (R)-PK11195 by PET scanning; assay type: ADME, organism-based; conditions: in vivo
How it was run: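 Isoflurane-anesthetized Sprague-Dawley rats underwent 30-min PET after iv [11C]radioligand, with unlabeled blocker given iv 1 min before tracer. Blockers were (R)-PK11195 at 3.0 mg/kg or AC-5216 at 1.0 mg/kg in 300 μL saline with 10% ethanol and 5% polysorbate 80. Regional uptake was decay-corrected SUV (n = 4).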

Liver [3] = experiment: Drug uptake in Sprague-Dawley rat liver at 0.15 nmol, iv after 2 mins by PET scanning; assay type: ADME, organism-based; conditions: in vivo; how it was run: as §2
Blood = experiment: Drug uptake in Sprague-Dawley rat cardiac blood pool at 0.15 nmol, iv after 27.5 mins by PET scanning; assay type: ADME, organism-based; conditions: in vivo
How it was run: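 Isoflurane-anesthetized male Sprague-Dawley rats lay prone and received an iv bolus of [11C]radioligand in 200 μL. 3D list-mode emission scans ran 30 min from injection. Regions of interest were drawn on the organs and cardiac blood pool. Uptake was decay-corrected to injection time and expressed as SUV (normalized to injected radioactivity and body weight). Values are mean of n = 4.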

Kidney [4] = experiment: Drug uptake in Sprague-Dawley rat kidney at 0.15 nmol, iv up to 30 mins by PET scanning; assay type: ADME, organism-based; conditions: in vivo, 0.5 h; how it was run: as §2
Lung = experiment: Biodistribution in LPS-treated Sprague-Dawley rat lung at 0.19 nmol, iv by gamma counting; assay type: ADME, organism-based; conditions: in vivo; how it was run: as §1
Kidney [5] = experiment: Biodistribution in LPS-treated Sprague-Dawley rat kidney at 0.19 nmol, iv by gamma counting; assay type: ADME, organism-based; conditions: in vivo; how it was run: as §1
Liver [6] = experiment: Drug uptake in Sprague-Dawley rat liver at 0.15 nmol, iv pretreated with unlabeled (R)-PK11195 measured after 27.5 mins by PET scanning relative to control; assay type: ADME, organism-based; conditions: in vivo
How it was run: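 Male Sprague-Dawley rats, 6-8 weeks old, under isoflurane, prone. An unlabeled TSPO blocking ligand (3.0 mg/kg) was injected 1 min before the iv radioligand (16-18 MBq/200 μL). A liver ROI was decay-corrected and expressed as SUV normalized to injected activity and body weight. The 27.5-min value was compared with unblocked controls; n = 4.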

Muscle tissue = experiment: Biodistribution in LPS-treated Sprague-Dawley rat muscle at 0.19 nmol, iv by gamma counting; assay type: ADME, organism-based; conditions: in vivo; how it was run: as §1
Pancreas = experiment: Biodistribution in LPS-treated Sprague-Dawley rat pancreas at 0.19 nmol, iv by gamma counting; assay type: ADME, organism-based; conditions: in vivo; how it was run: as §1
Spleen [7] = experiment: Biodistribution in LPS-treated Sprague-Dawley rat spleen at 0.19 nmol, iv by gamma counting; assay type: ADME, organism-based; conditions: in vivo; how it was run: as §1
Adrenal = experiment: Biodistribution in LPS-treated Sprague-Dawley rat adrenal at 0.19 nmol, iv by gamma counting; assay type: ADME, organism-based, Adrenal tissue; conditions: in vivo; how it was run: as §1
Spleen [8] = experiment: Biodistribution in Sprague-Dawley rat spleen at 0.19 nmol, iv by gamma counting; assay type: ADME, organism-based; conditions: in vivo; how it was run: as §1

`CCN(Cc1ccncc1)C(=O)Cn1c(=O)n([11CH3])c2cnc(-c3ccccc3)nc21` was tested, and the Drug uptake (Kidney [1]) was 1.78 % ID/g, the SUV (Liver [2]) was 0.5 and the Drug uptake (Heart) was “Not Active”. For the same compound, the SUV (Liver [3]) was 1.6, the SUV (Blood) was 0.4 and the Drug uptake (Kidney [4]) was “Active”. For the same compound, the Drug uptake (Lung) was 3.54 % ID/g, the Drug uptake (Kidney [5]) was 1.97 % ID/g and the “fold change (FC)” value (Liver [6]) was 1.5. It also gave a Drug uptake (Muscle tissue) of 0.1 % ID/g, a Drug uptake (Pancreas) of 0.37 % ID/g and a Drug uptake (Spleen [7]) of 1.88 % ID/g. It also gave a Drug uptake (Adrenal) of 5.27 % ID/g and a Drug uptake (Spleen [8]) of 1.88 % ID/g.
